Measured values taken from ChEMBL document CHEMBL2157988, “Isolation, characterization and cytotoxic activity of benzophenone glucopyranosides from Mahkota Dewa (Phaleria macrocarpa (Scheff.) Boerl)” (Bioorg Med Chem Lett, 2012).
Calls of active or inactive are those of the source. The rule behind the calls is not given here.

Assays:
Assay type in all cases: functional, cell-based
[1] = Cytotoxicity against human EC9706 cells after 72 hrs by SRB assay; conditions: EC9706, 72 h
Method in brief: (§1)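 Cells in DMEM with 10% FBS and 1% penicillin/streptomycin; log-phase cells trypsinized and seeded at 5000 cells/well. DMSO stocks diluted 1000-fold in medium (<0.1% DMSO); final 100 down to 1.5625 μM in twofold steps, 72 h. Fixed with 50% TCA, stained 0.4% SRB, solubilized in 10 mM Tris base pH 10.5, OD 515 nm; IC50 calculated.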

MGC-803 [2] = assay: Cytotoxicity against human MGC803 cells after 72 hrs by SRB assay; conditions: MGC-803, 72 h; method in brief: as §1
PC-3 = assay: Cytotoxicity against human PC3 cells after 72 hrs by SRB assay; conditions: PC-3, 72 h; method in brief: as §1
[3] = Cytotoxicity against human EC109 cells after 72 hrs by SRB assay; conditions: ECa-109, 72 h; method in brief: as §1
MGC-803 [4] = assay: Cytotoxicity against human L-NAC-pretreated MGC803 cells incubated 2 hr post-L-NAC addition measured after 72 hrs by SRB assay
Method in brief: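 MGC-803 cells in DMEM/10% FBS, seeded 5000 cells/well, preincubated with or without 5 mM L-NAC (ROS scavenger) for 2 h before compound addition. Compound final 100 to 1.5625 μM (twofold series, <0.1% DMSO), 72 h. SRB readout after TCA fixation, OD 515 nm; IC50 (50% cell death) calculated.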

| Structure (SMILES) | IC50 [1] | IC50 (MGC-803 [2]) | IC50 (PC-3) | IC50 [3] | Activity (MGC-803 [4]) |
| --- | --- | --- | --- | --- | --- |
| C=CCOc1ccc(C(=O)c2c(OCC=C)cc(OC)cc2O[C@@H]2O[C@H](CO)[C@@H](O)[C@H](O)[C@H]2O)cc1 | > 100 µM | > 100 µM | > 100 µM | > 100 µM | – |
| COc1cc(OC)c(C(=O)c2ccc(O)cc2)c(O[C@@H]2O[C@H](CO)[C@@H](O)[C@H](O)[C@H]2O)c1 | > 100 µM | > 100 µM | > 100 µM | > 100 µM | – |
| COc1cc(OC(=O)c2ccc(Cl)cc2)c(C(=O)c2ccc(OC(=O)c3ccc(Cl)cc3)cc2)c(O[C@@H]2O[C@H](COC(=O)c3ccc(Cl)cc3)[C@@H](OC(=O)c3ccc(Cl)cc3)[C@H](OC(=O)c3ccc(Cl)cc3)[C@H]2OC(=O)c2ccc(Cl)cc2)c1 | > 100 µM | > 100 µM | > 100 µM | > 100 µM | – |
| CCCC(=O)OC[C@H]1O[C@@H](Oc2cc(OC)cc(OC(=O)CCC)c2C(=O)c2ccc(OC(=O)CCC)cc2)[C@H](OC(=O)CCC)[C@@H](OC(=O)CCC)[C@@H]1OC(=O)CCC | > 100 µM | > 100 µM | > 100 µM | > 100 µM | – |
| COc1cc(O)c(C(=O)c2ccc(O)cc2)c(O[C@@H]2O[C@H](CO)[C@@H](O)[C@H](O)[C@H]2O)c1 [MAHKOSIDE A] | > 100 µM | > 100 µM | > 100 µM | > 100 µM | – |
| COc1cc(OC(=O)c2ccccc2)c(C(=O)c2ccc(OC(=O)c3ccccc3)cc2)c(O[C@@H]2O[C@H](COC(=O)c3ccccc3)[C@@H](OC(=O)c3ccccc3)[C@H](OC(=O)c3ccccc3)[C@H]2OC(=O)c2ccccc2)c1 | > 100 µM | > 100 µM | > 100 µM | > 100 µM | – |
| COc1cc(OC(C)=O)c(C(=O)c2ccc(OC(C)=O)cc2)c(O[C@@H]2O[C@H](COC(C)=O)[C@@H](OC(C)=O)[C@H](OC(C)=O)[C@H]2OC(C)=O)c1 | 86.1 µM | 47.3 µM | 34.1 µM | 50.7 µM | – |
| COc1cc(O)c(C(=O)c2ccc(OCc3ccccc3)cc2)c(OCc2ccccc2)c1 | > 100 µM | > 100 µM | > 100 µM | > 100 µM | – |
| COc1cc(OCC2CO2)c(C(=O)c2ccc(OCC3CO3)cc2)c(O[C@@H]2O[C@H](CO)[C@@H](O)[C@H](O)[C@H]2O)c1 (stereo partly drawn) | > 100 µM | > 100 µM | > 100 µM | > 100 µM | – |
| COc1cc(O)c(C(=O)c2ccc(O)cc2)c(O[C@@H]2O[C@H](COC(C)=O)[C@@H](O)[C@H](O)[C@H]2O)c1 [MAHKOSIDE B] | > 100 µM | > 100 µM | > 100 µM | > 100 µM | – |
| COc1cccc(COc2ccc(C(=O)c3c(OCc4cccc(OC)c4)cc(OC)cc3O[C@@H]3O[C@H](CO)[C@@H](O)[C@H](O)[C@H]3O)cc2)c1 | 20.9 µM | 18.4 µM | 6.92 µM | 12.3 µM | – |
| COc1cc(OCCCBr)c(C(=O)c2ccc(OCc3ccccc3)cc2)c(OCc2ccccc2)c1 | > 100 µM | > 100 µM | > 100 µM | > 100 µM | – |
| CCOc1ccc(C(=O)c2c(OCC)cc(OC)cc2O[C@@H]2O[C@H](CO)[C@@H](O)[C@H](O)[C@H]2O)cc1 | > 100 µM | > 100 µM | > 100 µM | > 100 µM | – |
| COc1cc(OCCCN2CCCCC2)c(C(=O)c2ccc(OCc3ccccc3)cc2)c(OCc2ccccc2)c1 | 4.97 µM | 3.12 µM | 3.47 µM | 5.14 µM | Active |
| CCCCOc1ccc(C(=O)c2c(OCCCC)cc(OC)cc2O[C@@H]2O[C@H](CO)[C@@H](O)[C@H](O)[C@H]2O)cc1 | 41.8 µM | 49.2 µM | 32 µM | 29 µM | – |
| COc1cc(OCCCBr)c(C(=O)c2ccc(OCCCBr)cc2)c(O[C@@H]2O[C@H](CO)[C@@H](O)[C@H](O)[C@H]2O)c1 | 31.3 µM | 53.8 µM | 40 µM | 23.1 µM | – |
| COc1ccc(COc2ccc(C(=O)c3c(OCc4ccc(OC)cc4)cc(OC)cc3O[C@@H]3O[C@H](CO)[C@@H](O)[C@H](O)[C@H]3O)cc2)cc1 | 20.5 µM | 28.2 µM | 11.7 µM | 17.1 µM | – |
| COc1cc(OCc2ccccc2)c(C(=O)c2ccc(OCc3ccccc3)cc2)c(O[C@@H]2O[C@H](CO)[C@@H](O)[C@H](O)[C@H]2O)c1 | 41.1 µM | 44.3 µM | 28.9 µM | 22.7 µM | – |
